Measurements gathered from unrelated publications.
Each line is one published result; the experiments were not run side by side.

| SMILES | cell line | observed | technique | time | IC50 |
| --- | --- | --- | --- | --- | --- |
| COc1cc2nc(N3CCN(C(=O)c4ccco4)[C@H]4CCCC[C@H]43)nc(N)c2cc1OC (racemic) | HN-6 | cell growth or viability |  | 72 h | 15.6 µM |
| Nc1ccc(Cl)c[n+]1[Pt-2]([Cl])([Cl])[n+]1cc(Cl)ccc1N | BEAS-2B | cell growth or viability | MTT | 24 h | 10.3 µM |
| COc1cccc2c1C(=O)c1c(O)c3c(c(O)c1C2=O)C[C@@](O)(C(=O)CO)C[C@@H]3O[C@H]1C[C@H](N)[C@H](O)[C@H](C)O1 | SGC-7901 | cell growth or viability | MTT | 48 h | 0.13 µM |
| CN1CCN(c2ccc3nc(-c4c(N)c5c(F)cccc5[nH]c4=O)[nH]c3c2)CC1 | RT-112 | cell growth or viability | MTT | 5 days | 0.2 µM |
| CC(C)(C)C1=CC(=NNC(=O)c2cccnc2)C=C(C(C)(C)C)C1=O | human Fibroblast | cell growth or viability | resazurin | 24 h | > 100 µM |
| O=C(NCCc1c[nH]c2ccccc12)C(=O)c1c[nH]c2ccc(F)cc12 | C4-2 | cell growth or viability | MTT |  | > 100 µM |
| O=C(c1cc(Cc2n[nH]c(=O)c3ccccc23)ccc1F)N1CCN(C(=O)C2CC2)CC1 | KATO III | colony formation |  |  | 2.43 µM |
| CCN(CC)CCNC(=O)COc1ccc(OC)cc1 | HN-6 | cell growth or viability |  | 72 h | > 20 µM |
| COc1nc(OCc2cccc(-c3ccccc3)c2C)ccc1CNCCNC(C)=O | HK-2 | cell growth or viability | MTT |  | 1.9 µM |
| CC(C)(C)C1=CC(=NNc2ccc(C#N)cc2)C=C(C(C)(C)C)C1=O | human Fibroblast | cell growth or viability | resazurin | 24 h | > 100 µM |
| CC(=O)CC(c1ccccc1)c1c(O)c2ccccc2oc1=O (centres unmarked) | HN-6 | cell growth or viability |  | 72 h | > 20 µM |
| CCN1C(=O)N(c2c(F)c(OC)cc(OC)c2F)Cc2cnc3[nH]c(CN4CCOCC4)cc3c21 | RT-112 | cell growth or viability | ATP luminescence | 96 h | 0.00522 µM |
| CN(C)CC[C@@H](c1ccc(Cl)cc1)c1ccccn1 | HN-6 | cell growth or viability |  | 72 h | > 20 µM |
| CCN(CC)CCCCNc1ncc2cc(-c3cc(OC)cc(OC)c3)c(NC(=O)NC(C)(C)C)nc2n1 | RT-112 | cell growth or viability | MTT | 5 days | 0.015 µM |
| O=C(CNC(=O)c1cccc2ccccc12)Nc1ccccc1Oc1cccc(O)c1 | SK-N-DZ | cell growth or viability |  |  | 0.539 µM |
| Cc1cc(O)c2c(c1)C(=O)c1cccc(O)c1C2=O | HK-2 | cell growth or viability | MTT | 24 h | > 500 µM |
| COc1ccc2c(c1OC)C(=O)O[C@@H]2[C@H]1c2c(cc3c(c2OC)OCO3)CCN1C | HN-6 | cell growth or viability |  | 72 h | 16.3 µM |
| O=C(CNC(=O)c1cccc2ccccc12)Nc1ccccc1Oc1ccc(O)cc1 | SK-N-DZ | cell growth or viability |  |  | 0.467 µM |
| COC(=O)CN=c1scc(-c2ccccc2)n1-c1ccccc1 | Panc 02.03 | cell growth or viability | MTT | 72 h | 81.5 µM |

| SMILES | cell line | observed | technique | time | IC50 |
| --- | --- | --- | --- | --- | --- |
| COc1cc(Nc2nccc(-c3cnn4nc(OC)ccc34)n2)cc(C(F)(F)F)c1 | A2058 | cell growth or viability | ATP luminescence |  | 0.19 µM |
| COc1cc([C@@H]2c3cc4c(cc3[C@@H](O[C@@H]3O[C@@H]5CO[C@@H](C)O[C@H]5[C@H](O)[C@H]3O)[C@H]3COC(=O)[C@H]23)OCO4)cc(OC)c1O | BEAS-2B | cell growth or viability |  |  | 11.2 µM |
| CS(=O)(=Nc1ccc(Br)cc1)c1c[nH]c2ccccc12 (centres unmarked) | C4-2 | cell growth or viability | MTT | 48 h | > 40 µM |
| C=C(C)C(=O)Nc1ccc(-c2c(-c3ccc(Oc4nccc(C)n4)c(F)c3)c3c(N)ncnc3n2C)cc1 | KATO III | cell growth or viability | ATP luminescence | 96 h | 0.00129 µM |
| Nc1nc(Nc2ccccc2)nc2c1ncn2[C@@H]1O[C@H](CO)[C@@H](O)[C@H]1O | HN-6 | cell growth or viability |  | 72 h | > 20 µM |
| COc1cccc2c1C(=O)c1c(O)c3c(c(O)c1C2=O)C[C@@](O)(C(=O)CO)C[C@@H]3O[C@H]1C[C@H](N)[C@H](O)[C@H](C)O1 | KATO III | cell growth or viability | MTT | 48 h | 0.71 µg/mL |
| CCN1CCN(c2ccc(Nc3cc(N(C)C(=O)Nc4c(Cl)c(OC)cc(OC)c4Cl)ncn3)cc2)CC1 | KATO III | cell growth or viability | ATP luminescence | 96 h | 0.00222 µM |
| COC(=O)CN=c1scc(-c2ccccc2)n1-c1ccccc1C | Panc 02.03 | cell growth or viability | MTT | 72 h | > 100 µM |
| CC(C)C[C@H](NC(=O)[C@H](Cc1ccccc1)NC(=O)c1cnccn1)B(O)O | RERF-LC-Ad2 | cell growth or viability | ATP luminescence |  | 0.022 µM |
| COc1c(O)cc2c(c1O)C(=O)c1c(cc(C)c(O)c1OC)C2=O | HK-2 | cell growth or viability | MTT | 24 h | > 500 µM |
| N=C(N)c1ccc(N=Nc2c(O)ccc3cc(O)ccc23)cc1 | MDA-MB-468 | cell growth or viability | MTT |  | 20 µM |
| COc1ccc(-c2nc(C(=O)Nc3nnc(-c4cc5ccccc5[nH]4)s3)cc3c2[nH]c2ccccc23)cc1 | BEAS-2B | cell growth or viability | MTT | 72 h | 71.2 µM |
| COc1ccc(Oc2ccccc2NC(=O)CNC(=O)c2cccc3ccccc23)cc1 | SK-N-DZ | cell growth or viability |  |  | 0.271 µM |
| O=C(O)c1cc(O)c2c(c1)C(=O)c1cccc(O[C@@H]3O[C@H](CO)[C@@H](O)[C@H](O)[C@H]3O)c1C2=O | HK-2 | cell growth or viability | MTT | 24 h | > 500 µM |
| Cn1cc(C(=O)C(=O)NCCc2c[nH]c3ccccc23)c2ccccc21 | C4-2 | cell growth or viability | MTT |  | > 100 µM |
| CCCCc1ccc2[nH]c(NC(=O)OC)nc2c1 | HN-6 | cell growth or viability |  | 72 h | 0.126 µM |
| COC(C)(C)CCC[C@](C)(O)[C@H]1CC[C@]2(C)[C@@H]1[C@H](O)C[C@@H]1[C@@]3(C)CC[C@H](O)C(C)(C)[C@@H]3CC[C@]12C | BEAS-2B | cell growth or viability | MTT | 72 h | 24.6 µM |
| Clc1ccc(N2CCN(Cc3c[nH]c4ncccc34)CC2)cc1 | HN-6 | cell growth or viability |  | 72 h | > 20 µM |
| O=C1NC(=NCc2cccs2)S/C1=C\c1ccc2ncccc2c1 | LOX IMVI | cell growth or viability |  |  | 4.4 µM |
